The source of these data is PubChem BioAssay.

The nature of assay [1]: reducers of endogenous Her2 protein level, primary screen, SKBR3 breast tumor cells, AlphaScreen, ATP viability (AID 461;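 active = Her2 level under about 52% in both replicate screens, with viability over 70% of control, limit read from the data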;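 as to Her2 level: lower value means less Her2 protein in the cells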;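 as to viability: percent of carrier control wells set as 100% viability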). Conditions: 18-24 h, measured here: SKBR3 viability, ATP luminescence, at 10 µM. In general terms: Alpha assays give light when donor and acceptor beads are brought close together.
Assay [2] deals with Receptor tyrosine-protein kinase erbB-2 (Homo sapiens) (UniProt P04626). The description is as above. The note with it: 18-24 h, at 10 µM, stronger effect = lower value.
Chain of Receptor tyrosine-protein kinase erbB-2 (Homo sapiens) (P04626 whole entry, looked up): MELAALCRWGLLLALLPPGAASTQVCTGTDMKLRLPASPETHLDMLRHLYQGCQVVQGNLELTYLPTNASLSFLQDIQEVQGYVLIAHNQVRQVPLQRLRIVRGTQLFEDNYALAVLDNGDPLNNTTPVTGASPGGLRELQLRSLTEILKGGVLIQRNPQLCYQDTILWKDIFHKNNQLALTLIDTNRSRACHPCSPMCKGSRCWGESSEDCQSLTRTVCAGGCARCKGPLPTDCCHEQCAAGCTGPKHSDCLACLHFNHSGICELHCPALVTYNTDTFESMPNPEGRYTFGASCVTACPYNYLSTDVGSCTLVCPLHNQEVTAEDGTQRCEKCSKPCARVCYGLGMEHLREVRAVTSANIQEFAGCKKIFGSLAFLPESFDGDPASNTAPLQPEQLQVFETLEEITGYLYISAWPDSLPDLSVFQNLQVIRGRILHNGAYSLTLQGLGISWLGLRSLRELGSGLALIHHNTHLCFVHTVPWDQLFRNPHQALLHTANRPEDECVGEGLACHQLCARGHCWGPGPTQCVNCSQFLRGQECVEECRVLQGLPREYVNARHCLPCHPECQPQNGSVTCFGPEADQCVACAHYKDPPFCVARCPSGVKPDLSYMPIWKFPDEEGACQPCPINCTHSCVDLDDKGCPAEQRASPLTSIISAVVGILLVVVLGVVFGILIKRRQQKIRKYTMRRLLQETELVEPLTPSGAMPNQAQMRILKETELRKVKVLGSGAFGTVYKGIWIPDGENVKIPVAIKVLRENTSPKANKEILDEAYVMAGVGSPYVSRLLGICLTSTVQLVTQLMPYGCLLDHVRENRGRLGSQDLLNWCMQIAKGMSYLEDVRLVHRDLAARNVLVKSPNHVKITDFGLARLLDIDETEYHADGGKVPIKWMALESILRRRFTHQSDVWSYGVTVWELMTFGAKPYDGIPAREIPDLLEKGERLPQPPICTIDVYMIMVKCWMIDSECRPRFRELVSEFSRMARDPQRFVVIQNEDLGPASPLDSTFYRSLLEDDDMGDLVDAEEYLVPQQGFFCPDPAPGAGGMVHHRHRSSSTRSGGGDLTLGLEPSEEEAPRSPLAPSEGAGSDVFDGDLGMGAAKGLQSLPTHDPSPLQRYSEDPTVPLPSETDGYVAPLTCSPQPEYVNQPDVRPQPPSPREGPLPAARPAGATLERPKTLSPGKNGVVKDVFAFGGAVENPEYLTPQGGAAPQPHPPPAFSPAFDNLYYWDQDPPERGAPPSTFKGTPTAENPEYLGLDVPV
A short description of assay [3]: SK-BR-3 cell growth inhibitors, pilot screen, 24 h, human (AID 572).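 Also: compound exposure lasted between 18 and 24 h rather than exactly 24 h; 100% = carrier-treated control wells.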 Conditions: SK-BR-3 viability, CellTiter-Glo luminescence, at 10 µM, stronger effect = lower value. (In general: In ATP-based viability assays light output follows the ATP content of the culture.)
Assay [4] is described as follows: HUVEC growth inhibition – cell-based, human, primary screen (AID 575;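 active = viability at or below 30% in both replicate assays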;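 also: 100% = median of untreated cell wells with 0.1% DMSO on each plate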). Conditions: HUVEC proliferation, CellTiter-Glo luminescence, 72 h; at 10 µM; stronger effect = lower value. The method in brief: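 Timing: 72 h treatment at 37 °C; material: HUVEC primary cells; technique: CellTiter-Glo luminescence measuring cellular ATP; controls: vehicle and MePR control wells; measure: percent of median DMSO-control luminescence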

Assay [5] can be described thus: growth inhibitors of H69AR lung tumor, primary screen, human, duplicate replicates (AID 580;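 active = viability at or under a set limit in both replicates, limit being median viability minus 3 SD, cut at about 48% in these data, passing the limit was not always enough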;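 also: 100% = mean luminescence of untreated wells and 0% = no signal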). The note with it: H69AR lung tumor cells viability, ATP luminescence, 72 h; at 10 µM; stronger effect = lower value.
The nature of assay [6]: reversal of MRP1-mediated doxorubicin resistance, pilot screen, H69AR cells, doxorubicin co-treatment (AID 601;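 active = viability loss from added drug above about 55%, and viability with drug at most 40%, in both replicates, limit read from the data, passing the limit was not always enough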). The note with it: CellTiter-Glo, 72 h, at 10 µM; for differential viability (reversal): stronger effect = higher value.
The nature of assay [7]: 384-well plate pilot, post-Golgi transport modulator project, inhibition of yeast transport mutant growth (AID 636; in the data active = inhibition above about 31%). The note with it: absorbance 615 nm, about 18 h, stronger effect = higher value.
A short description of assay [8]: growth suppression of yeast trafficking mutant, preliminary HTS, modulators of trafficking downstream of Golgi apparatus project, 1536-format plate, OD 615 nm (AID 637; in the data active = inhibition above about 30%). Conditions: yeast transport mutant growth, absorbance 615 nm, 18 h; stronger effect = higher value.
[9] abbreviates: H69AR cells + 2 uM doxorubicin, measured here: viability with 2 uM doxorubicin, stronger effect = lower value.
[10] abbreviates: H69AR cells, compound alone cytotoxicity.

The term viability denotes a read-out of living cells in per cent, often relative to untreated cells. By inhibition is commonly meant the drop in the measured response relative to a control, in per cent.

Each structure is given as a SMILES string. Calls of active or inactive are those of the source.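 The calls were made as follows, unless noted: active = viability at or below 10% of carrier control in both of two separate runs; inconclusive = viability at or below 10% in only one of the two runs; inactive = the rest.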

For the compound `COC(=O)c1sc(S(=O)(=O)NCc2cccs2)c(C(=O)OC)c1C`, the viability in assay [1] was 84%; in assay [3], 84% (inactive); in assay [4], 85.8% (inactive); in assay [5] it was 92.3% (inactive); in assay [6] (setting [9]) it was 84.9%; in assay [6] (setting [10]), 92.3%. Besides, the Her2 level in assay [2] is 93% (inactive). For the same compound, the differential viability (reversal) in assay [6] (H69AR cells + 2 uM doxorubicin) is 7.38% (inactive). The inhibition is -8.24% (inactive) in assay [7] and 4.26% (inactive) in assay [8].
Take `CC(C)OC(=O)CSc1nc2cccnc2n1C1CCCCC1`: the viability in assay [1] is 124%; in assay [3], 124% (inactive); in assay [4] it was 112% (inactive); in assay [5], 95.3% (inactive); in assay [6] (setting [9]), 89.4%; in assay [6] (setting [10]) it was 95.3%. In assay [2], the Her2 level is 93.5% (inactive). Besides, the differential viability (reversal) in assay [6] (H69AR cells + 2 uM doxorubicin) was 5.92% (inactive). Further, the inhibition was -5.33% (inactive) in assay [7] and 3.44% (inactive) in assay [8].
As for `COc1ccc(C(=O)NCc2ccccc2OC)cc1`, the viability in assay [1] is 110%; in assay [3], 110% (inactive); in assay [4], 93.8% (inactive); in assay [5], 105% (inactive); in assay [6] (setting [9]), 95.8%; in assay [6] (setting [10]), 105%. In addition, in assay [2], the Her2 level was 100% (inactive). Further, in assay [6] (H69AR cells + 2 uM doxorubicin), the differential viability (reversal) was 9.52% (inactive). The inhibition in assay [7] is -6.58% (inactive); in assay [8], -3.17% (inactive).
Turning to `CCN(CC)CCN1C(=O)C(O)=C(C(=O)c2cccs2)C1c1ccccn1` (stereo not given), the viability was 86% in assay [1]; 86% (inactive) in assay [3]; 100% (inactive) in assay [4]; 98% (inactive) in assay [5]; 79.5% in assay [6] (setting [9]); 98% in assay [6] (setting [10]). Also, in assay [2], the Her2 level is 82% (inactive). In addition, the differential viability (reversal) in assay [6] (H69AR cells + 2 uM doxorubicin) is 18.6% (inactive). Besides, the inhibition in assay [7] is -4.86% (inactive); in assay [8], -1.59% (inactive).
For the compound `O=C(c1cccs1)N1CCN=C1SCc1ccccc1`, the viability is 120% in assay [1]; 120% (inactive) in assay [3]; 60.8% (inactive) in assay [4]; 90.4% (inactive) in assay [5]; 84.2% in assay [6] (setting [9]); 90.4% in assay [6] (setting [10]). For the same compound, the Her2 level in assay [2] is 74.5% (inactive). For the same compound, the differential viability (reversal) in assay [6] (H69AR cells + 2 uM doxorubicin) is 6.13% (inactive). The inhibition in assay [7] was 3.51% (inactive); in assay [8], -0.66% (inactive).
As for `Cc1ccc(-n2nc(C(=O)N3CCN(C)CC3)c3c4ccccc4n(C)c3c2=O)cc1`, the viability in assay [1] was 90.5%; in assay [3], 90.5% (inactive); in assay [4], 99.9% (inactive); in assay [5] it was 96.8% (inactive); in assay [6] (setting [9]), 93.9%; in assay [6] (setting [10]), 96.8%. The Her2 level in assay [2] is 80% (inactive). Moreover, in assay [6] (H69AR cells + 2 uM doxorubicin), the differential viability (reversal) was 2.81% (inactive). For the same compound, the results for the inhibition in assay [7] and in assay [8] were -1.97% (inactive) and -1.61% (inactive), respectively.
In the case of `CN(Cc1ccccc1)c1nc2c(c(=O)[nH]c(=O)n2C)n1Cc1ccccc1Cl`, the viability was 114% in assay [1]; 114% (inactive) in assay [3]; 82.2% (inactive) in assay [4]; 85.4% (inactive) in assay [5]; 80.4% in assay [6] (setting [9]); 85.4% in assay [6] (setting [10]). For the same compound, the Her2 level in assay [2] is 87.5% (inactive). Moreover, the differential viability (reversal) in assay [6] (H69AR cells + 2 uM doxorubicin) was 4.96% (inactive). Moreover, the inhibition was -5.2% (inactive) in assay [7] and 8.36% (inactive) in assay [8].
Take `COC(=O)c1c(C)oc2ccc(NS(=O)(=O)c3cccs3)cc12`: the viability in assay [1] is 106%; in assay [3] it was 106% (inactive); in assay [4] it was 59% (inactive); in assay [5], 78.9% (inactive); in assay [6] (setting [9]), 101%; in assay [6] (setting [10]) it was 78.9%. The Her2 level in assay [2] was 94.5% (inactive). The differential viability (reversal) in assay [6] (H69AR cells + 2 uM doxorubicin) was -21.9% (inactive). In addition, the figures for the inhibition in assay [7] and in assay [8] were -1.32% (inactive) and 5.9% (inactive), respectively.
For the compound `NC(=O)COC(=O)c1ccc(S(=O)(=O)N2CCCCCC2)cc1`, the viability in assay [1] is 93%; in assay [3], 93% (inactive); in assay [4], 92.8% (inactive); in assay [5] it was 88% (inactive); in assay [6] (setting [9]) it was 90.9%; in assay [6] (setting [10]), 88%. In addition, in assay [2], the Her2 level is 104% (inactive). The differential viability (reversal) in assay [6] (H69AR cells + 2 uM doxorubicin) was -2.85% (inactive). The inhibition in assay [7] was -2.82% (inactive); in assay [8], -7.67% (inactive).
With `CCOC(=O)CNC(=O)CSc1nc(N)cc(N)n1`, the viability in assay [1] is 92%; in assay [3], 92% (inactive); in assay [4], 113% (inactive); in assay [5], 96.7% (inactive); in assay [6] (setting [9]) it was 96.6%; in assay [6] (setting [10]), 96.7%. The Her2 level in assay [2] was 96% (inactive). In addition, the differential viability (reversal) in assay [6] (H69AR cells + 2 uM doxorubicin) is 0.07% (inactive). The inhibition is -4.27% (inactive) in assay [7] and -9.84% (inactive) in assay [8].
On to `Cc1ccc(-n2c(=O)c(C#N)cc3c(=O)n4ccccc4nc32)cc1`, for which the viability is 100% in assay [1]; 100% (inactive) in assay [3]; 62.1% (inactive) in assay [4]; 97% (inactive) in assay [5]; 89.6% in assay [6] (setting [9]); 97% in assay [6] (setting [10]). For the same compound, in assay [2], the Her2 level was 84.5% (inactive). Moreover, in assay [6] (H69AR cells + 2 uM doxorubicin), the differential viability (reversal) was 7.35% (inactive). Besides, the inhibition in assay [7] is -4.59% (inactive); in assay [8], 2.06% (inactive).
For the compound `Cc1onc(-c2ccccc2)c1C(=O)Nc1ccc(S(=O)(=O)N2CCCCC2)cc1`, the viability in assay [1] is 95.5%; in assay [3], 95.5% (inactive); in assay [4] it was 58.4% (inactive); in assay [5] it was 88.9% (inactive); in assay [6] (setting [9]), 92.3%; in assay [6] (setting [10]), 88.9%. The Her2 level in assay [2] was 94.5% (inactive). The differential viability (reversal) in assay [6] (H69AR cells + 2 uM doxorubicin) is -3.39% (inactive). Also, the inhibition is -0.77% (inactive) in assay [7] and 1% (inactive) in assay [8].
Regarding `CCOC(=O)CNC(=O)C(Cc1ccccc1)NS(=O)(=O)c1ccc2c(c1)CCC(=O)N2` (stereo not given), the viability in assay [1] is 101%; in assay [3], 101% (inactive); in assay [4] it was 92.8% (inactive); in assay [5] it was 90.7% (inactive); in assay [6] (setting [9]) it was 91.7%; in assay [6] (setting [10]) it was 90.7%. Further, the Her2 level in assay [2] is 114% (inactive). Further, the differential viability (reversal) in assay [6] (H69AR cells + 2 uM doxorubicin) was -0.925% (inactive). For the same compound, the inhibition in assay [7] is 1.84% (inactive); in assay [8], -5.64% (inactive).
As to `c1cn(CC2(Cn3ccnc3)COC2)cn1`, the viability in assay [1] was 103%; in assay [3], 103% (inactive); in assay [4], 83% (inactive); in assay [5], 99.7% (inactive); in assay [6] (setting [9]) it was 87.8%; in assay [6] (setting [10]), 99.7%. Further, the Her2 level in assay [2] is 70.5% (inactive). For the same compound, the differential viability (reversal) in assay [6] (H69AR cells + 2 uM doxorubicin) was 12% (inactive). Besides, the inhibition in assay [7] was -3.77% (inactive); in assay [8] it was -0.79% (inactive).
Consider `COc1ccc2c(c1)C1(C)CC(C)(C)N2C(=O)N1c1ccccc1` (stereo not given), for which the viability in assay [1] is 101%; in assay [3] it was 101% (inactive); in assay [4], 61.5% (inactive); in assay [5], 67.3% (inactive); in assay [6] (setting [9]), 84%; in assay [6] (setting [10]), 67.3%. For the same compound, in assay [2], the Her2 level was 89.5% (inactive). Besides, the differential viability (reversal) in assay [6] (H69AR cells + 2 uM doxorubicin) was -16.7% (inactive). Besides, the results for the inhibition in assay [7] and in assay [8] were -5.07% (inactive) and -5.41% (inactive), respectively.
